The results in this text go back to ChEMBL document CHEMBL3352374, “Discovery of novel Bcr-Abl inhibitors targeting myristoyl pocket and ATP site” (Bioorg Med Chem, 2014).

Sequence of Bcr/Abl fusion protein (P00519 whole entry, the tested form may be a part): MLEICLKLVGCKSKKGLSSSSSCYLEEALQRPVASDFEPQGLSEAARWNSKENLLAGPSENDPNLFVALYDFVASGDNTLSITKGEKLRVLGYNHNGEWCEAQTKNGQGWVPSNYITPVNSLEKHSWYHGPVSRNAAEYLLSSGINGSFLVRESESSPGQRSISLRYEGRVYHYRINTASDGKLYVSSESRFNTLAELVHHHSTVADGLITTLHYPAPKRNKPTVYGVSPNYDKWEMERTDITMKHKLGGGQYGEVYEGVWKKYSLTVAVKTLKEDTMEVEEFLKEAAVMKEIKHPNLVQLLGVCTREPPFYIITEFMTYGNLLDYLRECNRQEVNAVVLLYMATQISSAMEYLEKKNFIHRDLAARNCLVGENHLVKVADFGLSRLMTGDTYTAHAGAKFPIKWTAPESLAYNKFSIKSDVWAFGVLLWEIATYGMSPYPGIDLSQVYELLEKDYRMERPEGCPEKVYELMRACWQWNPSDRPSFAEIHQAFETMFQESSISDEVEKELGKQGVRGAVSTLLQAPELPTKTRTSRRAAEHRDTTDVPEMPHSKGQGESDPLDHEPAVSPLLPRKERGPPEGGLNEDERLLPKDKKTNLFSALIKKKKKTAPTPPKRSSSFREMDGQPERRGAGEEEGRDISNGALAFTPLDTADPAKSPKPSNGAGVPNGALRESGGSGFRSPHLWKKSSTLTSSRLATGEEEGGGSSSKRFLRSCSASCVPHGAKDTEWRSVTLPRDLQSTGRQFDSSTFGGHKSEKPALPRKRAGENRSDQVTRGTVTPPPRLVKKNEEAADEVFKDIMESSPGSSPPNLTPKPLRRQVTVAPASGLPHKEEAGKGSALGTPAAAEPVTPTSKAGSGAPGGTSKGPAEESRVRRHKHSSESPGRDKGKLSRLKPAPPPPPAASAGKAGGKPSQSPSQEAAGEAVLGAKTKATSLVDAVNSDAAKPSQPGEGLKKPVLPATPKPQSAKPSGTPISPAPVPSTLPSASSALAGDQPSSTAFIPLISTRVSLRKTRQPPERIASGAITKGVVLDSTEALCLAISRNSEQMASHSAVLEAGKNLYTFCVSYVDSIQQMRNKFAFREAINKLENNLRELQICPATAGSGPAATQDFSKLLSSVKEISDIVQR
Sequence of Bcr/Abl fusion protein (P11274 whole entry, further chain, the tested form may be a part): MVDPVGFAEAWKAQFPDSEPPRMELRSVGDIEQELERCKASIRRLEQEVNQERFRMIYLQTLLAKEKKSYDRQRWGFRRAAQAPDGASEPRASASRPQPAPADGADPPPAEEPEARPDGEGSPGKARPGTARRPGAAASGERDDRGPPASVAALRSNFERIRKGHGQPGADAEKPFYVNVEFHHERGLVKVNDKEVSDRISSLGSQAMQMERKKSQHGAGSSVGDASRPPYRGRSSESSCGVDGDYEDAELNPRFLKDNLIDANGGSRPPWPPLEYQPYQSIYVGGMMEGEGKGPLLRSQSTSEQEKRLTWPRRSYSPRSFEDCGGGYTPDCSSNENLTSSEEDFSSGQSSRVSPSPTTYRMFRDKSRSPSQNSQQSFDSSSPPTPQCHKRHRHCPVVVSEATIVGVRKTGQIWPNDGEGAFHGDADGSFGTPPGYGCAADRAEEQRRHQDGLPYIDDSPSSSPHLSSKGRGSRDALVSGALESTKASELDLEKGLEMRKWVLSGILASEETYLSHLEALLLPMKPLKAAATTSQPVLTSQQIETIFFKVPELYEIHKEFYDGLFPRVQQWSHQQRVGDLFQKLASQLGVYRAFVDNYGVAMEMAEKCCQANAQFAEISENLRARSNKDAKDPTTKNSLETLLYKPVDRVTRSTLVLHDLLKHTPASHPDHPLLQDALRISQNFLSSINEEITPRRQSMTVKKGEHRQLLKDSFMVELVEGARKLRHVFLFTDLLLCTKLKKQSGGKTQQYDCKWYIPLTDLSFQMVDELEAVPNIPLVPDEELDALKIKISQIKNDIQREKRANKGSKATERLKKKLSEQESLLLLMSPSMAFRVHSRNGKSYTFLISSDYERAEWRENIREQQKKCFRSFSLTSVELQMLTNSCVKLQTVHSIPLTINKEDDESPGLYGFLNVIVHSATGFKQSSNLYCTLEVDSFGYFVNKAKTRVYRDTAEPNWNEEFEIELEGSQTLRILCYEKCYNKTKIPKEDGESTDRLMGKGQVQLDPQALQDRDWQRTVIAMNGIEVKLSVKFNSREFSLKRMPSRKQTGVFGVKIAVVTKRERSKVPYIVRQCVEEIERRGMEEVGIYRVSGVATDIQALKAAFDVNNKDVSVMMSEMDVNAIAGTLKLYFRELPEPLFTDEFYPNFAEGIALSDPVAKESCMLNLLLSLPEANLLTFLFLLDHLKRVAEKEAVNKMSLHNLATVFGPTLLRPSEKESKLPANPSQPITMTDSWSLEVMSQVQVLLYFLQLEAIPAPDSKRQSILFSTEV

The first assay has as its target Bcr/Abl fusion protein (Homo sapiens, UniProt P00519). Kind of assay: Inhibition of BCR/ABL (unknown origin) after 40 mins by ADP-Glo kinase assay. Format: protein assay.
Conditions: not given
Consider `O=C(c1ccc(-c2cc(Nc3ccc(C(F)(F)F)cc3)ncn2)cc1)N1CCN(C(=O)c2ccccc2F)CC1`, for which the IC50 came out at 78.6 µM.
`CC(C)(C)c1ccc(Nc2cc(-c3ccc(C(=O)N4CCN(C(=O)c5ccccc5F)CC4)cc3)ncn2)cc1` gave an IC50 of 354 µM.
Same read-out and setting: the same measure for `O=C(c1ccc(-c2cc(Nc3ccccc3F)ncn2)cc1)N1CCN(C(=O)c2ccccc2F)CC1`: 0.05 µM.
Still for that read-out and setting: the value for `O=C(c1ccc(-c2cc(Nc3cccc(Br)c3)ncn2)cc1)N1CCN(C(=O)c2ccccc2F)CC1` was > 500 µM.
The same measure, in the same setting: the value for `CC(=O)c1cccc(Nc2cc(-c3ccc(C(=O)N4CCN(C(=O)c5ccccc5F)CC4)cc3)ncn2)c1` was 0.385 µM; that for `O=C(c1ccc(-c2cc(Nc3ccc(Cl)cc3Cl)ncn2)cc1)N1CCN(C(=O)c2ccccc2F)CC1` was > 500 µM.
Regarding `O=C(c1ccc(-c2cc(Nc3ccccc3Cl)ncn2)cc1)N1CCN(C(=O)c2ccccc2F)CC1`, the IC50 came to 141 µM.
Same read-out and setting: the same measure for `O=C(c1ccc(-c2cc(Nc3ccc(F)c(F)c3)ncn2)cc1)N1CCN(C(=O)c2ccccc2F)CC1`: > 500 µM.
Same read-out and setting: the same measure for `COc1cccc(Nc2cc(-c3ccc(C(=O)N4CCN(C(=O)c5ccccc5F)CC4)cc3)ncn2)c1`: 16.1 µM.
Same read-out and setting: the same measure for `CC(C)c1cccc(Nc2cc(-c3ccc(C(=O)N4CCN(C(=O)c5ccccc5F)CC4)cc3)ncn2)c1`: > 500 µM.
On to `O=C(c1ccc(-c2cc(Nc3cccc(F)c3)ncn2)cc1)N1CCN(C(=O)c2ccccc2Cl)CC1`, for which the IC50 worked out at 6.06 µM.
The same measure, in the same setting: the value for `O=C(c1ccc(-c2cc(Nc3ccccc3Cl)ncn2)cc1)N1CCN(C(=O)c2ccccc2Cl)CC1` was 0.07 µM; that for `O=C(c1ccc(-c2cc(Nc3ccc(F)cc3)ncn2)cc1)N1CCN(C(=O)c2cccc(C(F)(F)F)c2)CC1` was 1.44 µM.
The same measure, in the same setting: the value for `COc1cccc(Nc2cc(-c3ccc(C(=O)N4CCN(C(=O)c5cccc(C(F)(F)F)c5)CC4)cc3)ncn2)c1` was 13.5 µM.
Take `O=C(c1ccc(-c2cc(Nc3cccc(C(F)(F)F)c3)ncn2)cc1)N1CCN(C(=O)c2ccccc2F)CC1`: half-maximal inhibition (IC50) was put at 0.872 µM.
As for `O=C(c1ccc(-c2cc(Nc3cccc(F)c3)ncn2)cc1)N1CCN(C(=O)c2ccccc2F)CC1`, the IC50 was determined as 0.017 µM.
As to `O=C(c1ccc(-c2cc(Nc3ccc(F)cc3)ncn2)cc1)N1CCN(C(=O)c2ccccc2F)CC1`, 277 µM corresponded to half-maximal inhibition (IC50).
Turning to `Cc1ccc(Nc2cc(-c3ccc(C(=O)N4CCN(C(=O)c5ccccc5F)CC4)cc3)ncn2)cc1Cl`, the 50% inhibitory concentration (IC50) was > 500 µM.
In the case of `O=C(c1ccc(-c2cc(Nc3ccc(Cl)c(Cl)c3)ncn2)cc1)N1CCN(C(=O)c2ccccc2F)CC1`, the IC50 was > 500 µM.
Still for that read-out and setting: the value for `O=C(c1ccc(-c2cc(Nc3cccc(Cl)c3)ncn2)cc1)N1CCN(C(=O)c2ccccc2F)CC1` was 91.8 µM; that for `O=C(c1ccc(-c2cc(Nc3cc(C(F)(F)F)cc(C(F)(F)F)c3)ncn2)cc1)N1CCN(C(=O)c2ccccc2F)CC1` was 0.13 µM.
Turning to `CC(C)(C)c1ccc(Nc2cc(-c3ccc(C(=O)N4CCN(C(=O)c5ccccc5Cl)CC4)cc3)ncn2)cc1`, the IC50 is > 500 µM.
On the same count and under the same terms, the same measure for `O=C(c1ccc(-c2cc(Nc3cccc(C(F)(F)F)c3)ncn2)cc1)N1CCN(C(=O)c2cccc(C(F)(F)F)c2)CC1`: 0.563 µM; for `O=C(c1ccc(-c2cc(Nc3ccc(Cl)cc3Cl)ncn2)cc1)N1CCN(C(=O)c2cccc(C(F)(F)F)c2)CC1`: 266 µM.

For another assay, the system named is K562. Kind of assay: Antiproliferative activity against Bcr/Abl positive human K562 cells after 48 hrs by MTT method. Format: functional, cell-based. To be noted: K562, 48 h. The method, boiled down:
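Bcr–Abl positive K562 cells in exponential growth plated at 1 × 10⁴ cells/well and incubated 24 h at 37 °C. Compounds then added at various concentrations for 48 h. MTT (5 mg/mL) added for 4 h at 37 °C, supernatant discarded, formazan dissolved in DMSO. Absorbance read at 570 nm.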
A general note: Formazan colour is commonly taken as a measure of viable cells.
Take `O=C(c1ccc(-c2cc(Nc3ccc(C(F)(F)F)cc3)ncn2)cc1)N1CCN(C(=O)c2ccccc2F)CC1`: the IC50 is 283 µM.
The same measure, in the same setting: the same measure for `CC(C)(C)c1ccc(Nc2cc(-c3ccc(C(=O)N4CCN(C(=O)c5ccccc5F)CC4)cc3)ncn2)cc1`: > 500 µM; for `O=C(c1ccc(-c2cc(Nc3ccccc3F)ncn2)cc1)N1CCN(C(=O)c2ccccc2F)CC1`: 14.5 µM; for `O=C(c1ccc(-c2cc(Nc3cccc(Br)c3)ncn2)cc1)N1CCN(C(=O)c2ccccc2F)CC1`: > 500 µM.
Regarding `O=C(c1ccc(-c2cc(Nc3ccc(Cl)cc3Cl)ncn2)cc1)N1CCN(C(=O)c2ccccc2F)CC1`, the IC50 is > 500 µM.
On to `O=C(c1ccc(-c2cc(Nc3ccccc3Cl)ncn2)cc1)N1CCN(C(=O)c2ccccc2F)CC1`, for which the IC50 stood at 80.7 µM.
Consider `O=C(c1ccc(-c2cc(Nc3ccc(F)c(F)c3)ncn2)cc1)N1CCN(C(=O)c2ccccc2F)CC1`, for which the IC50 is > 500 µM.
Same read-out and setting: the same measure for `CC(C)c1cccc(Nc2cc(-c3ccc(C(=O)N4CCN(C(=O)c5ccccc5F)CC4)cc3)ncn2)c1`: > 500 µM.
`O=C(c1ccc(-c2cc(Nc3ccccc3Cl)ncn2)cc1)N1CCN(C(=O)c2ccccc2Cl)CC1` had an IC50 of 21.4 µM.
Regarding `O=C(c1ccc(-c2cc(Nc3ccc(F)cc3)ncn2)cc1)N1CCN(C(=O)c2cccc(C(F)(F)F)c2)CC1`, the IC50 was 86.9 µM.
In the case of `COc1cccc(Nc2cc(-c3ccc(C(=O)N4CCN(C(=O)c5cccc(C(F)(F)F)c5)CC4)cc3)ncn2)c1`, it took 106 µM to reach half-maximal inhibition (IC50).
Same read-out and setting: the value for `O=C(c1ccc(-c2cc(Nc3cccc(F)c3)ncn2)cc1)N1CCN(C(=O)c2ccccc2F)CC1` was 17.8 µM.
On the same count and under the same terms, the same measure for `O=C(c1ccc(-c2cc(Nc3ccc(Br)cc3)ncn2)cc1)N1CCN(C(=O)c2ccccc2F)CC1`: 306 µM; for `O=C(c1ccc(-c2cc(Nc3ccc(F)cc3)ncn2)cc1)N1CCN(C(=O)c2ccccc2F)CC1`: 363 µM.
The same measure, in the same setting: the value for `Cc1ccc(Nc2cc(-c3ccc(C(=O)N4CCN(C(=O)c5ccccc5F)CC4)cc3)ncn2)cc1Cl` was > 500 µM; that for `O=C(c1ccc(-c2cc(Nc3ccc(Cl)c(Cl)c3)ncn2)cc1)N1CCN(C(=O)c2ccccc2F)CC1` was > 500 µM.
In turn, `O=C(c1ccc(-c2cc(Nc3cc(C(F)(F)F)cc(C(F)(F)F)c3)ncn2)cc1)N1CCN(C(=O)c2ccccc2F)CC1` registered an IC50 of 60.4 µM.
On the same count and under the same terms, the value for `Cc1ccc(Nc2cc(-c3ccc(C(=O)N4CCN(C(=O)c5ccccc5F)CC4)cc3)ncn2)cc1` was > 500 µM.
Still for that read-out and setting: the same measure for `COc1cccc(Nc2cc(-c3ccc(C(=O)N4CCN(C(=O)c5ccccc5Cl)CC4)cc3)ncn2)c1`: 102 µM; for `O=C(c1ccc(-c2cc(Nc3cccc(C(F)(F)F)c3)ncn2)cc1)N1CCN(C(=O)c2cccc(C(F)(F)F)c2)CC1`: 25.9 µM.
`O=C(c1ccc(-c2cc(Nc3ccc(Cl)cc3Cl)ncn2)cc1)N1CCN(C(=O)c2cccc(C(F)(F)F)c2)CC1` had an IC50 of 562 µM.
On the same count and under the same terms, the same measure for `Cc1ccc(NC(=O)c2ccc(CN3CCN(C)CC3)cc2)cc1Nc1nccc(-c2cccnc2)n1` [IMATINIB]: 4.12 µM.

By IC50 is commonly meant the concentration at which inhibition is half-maximal. A low value points to higher potency.
